PMC5361402 (Diabetes, 2014)

Key:
[1] = test system: patients with type 1 and type 2 diabetes; settings: phase II, patients previously treated with other basal insulins; cited from earlier work
conscious dogs = assay: Euglycemic clamp with tracer and hepatic balance measurements in conscious dogs; type: in vivo, dog; settings: control group (regular human insulin 0.11 nmol/kg/h iv, n=6)
Outline: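 Conscious dogs had 30 min of basal sampling (90–120 min), then a 5-h euglycemic clamp (120–420 min). Somatostatin and regular human insulin (no priming dose) were given by peripheral vein, glucagon intraportally at basal 0.5 ng ⋅ kg−1 ⋅ min−1, and glucose infused to hold euglycemia. [3H]glucose tracer; Ra from Mari circulatory model; hepatic organ-balance calculations; triglycerides assayed spectrophotometrically; n = 6.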

[2] = Plasma insulin / serum LY concentrations and organ extraction during the clamp; type: in vivo, dog
[3] = cited from earlier work
[4] = cited from earlier work; remark: listed apart in the source
[5] = regular insulin 0.11 nmol/kg/h iv during the clamp, dog

For insulin glargine, the Body weight change [1] is listed as “modest weight gain”.
In the case of “regular insulin: regular human insulin infused via peripheral vein in the control group”, the “Change from baseline in net hepatic glucose balance by 420 min” value (conscious dogs) is reported as 10.3 ± 1.4 µmol ⋅ kg^-1 ⋅ min^−1, the “Fall of arterial plasma triglyceride concentration below baseline by 420 min” value (conscious dogs) is reported as ~ 40% and the “Increase in non-HGU over the basal rate in the final hour” value (conscious dogs) is reported as 11.1 ± 4.5 µmol ⋅ kg^−1 ⋅ min^−1. For the same substance, the “Time to NEFA nadir after the start of the clamp period” value (conscious dogs) was ≤ 90 min, the “Nadir of NEFA concentrations” value (conscious dogs; arterial plasma) was 271 ± 57 µmol/L and the “Fall from basal in endogenous glucose Ra by the final hour” value (conscious dogs; tracer-determined) was 8.9 ± 1.9 µmol ⋅ kg^−1 ⋅ min^−1. For the same substance, the “Portal vein insulin concentration during the clamp” value ([2]; control group (regular human insulin 0.11 nmol/kg/h iv, n=6)) was ~ 50 % of basal, the Fractional hepatic extraction [2, 5] was 50 ± 3% and the Fractional renal extraction [2, 5] was 61 ± 3%.
In the case of insulin degludec, the “T1/2 relative to that of glargine” value [3] is listed as “approximately two times”.
In the case of “insulin: endogenously secreted insulin to which the liver is exposed”, the “Hepatic extraction of the insulin to which the liver is exposed” value [4] is given as 50–60%.
